Only a selection was taken, and hits are over-represented in it overall.
TLR4-MyD88 BLA = TLR4-MyD88 interaction inhibition in cells; HeLa CL3-4 TLR4/MyD88 BLA complementation, FRET ratio; O00206+Q99836; inhibition, % at 8.4 µM; AID 861; 200,000 tested, 0.18% active; in the data active = inhibition above about 25%;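 also: 0% = vehicle and 100% = reference inhibitor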
NOD2-RIPK2 inh = NOD2-RIPK2 protein interaction inhibition; CHO BLA complementation NOD2-RIPK2, CCF4 ratio; inhibition, % at 4.98 µM; 360,000 tested, 0.38% active; AID 624267; in the data active = inhibition above about 21%;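 also: 0% = vehicle only and 100% = reference blocker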
XBP1 UPR activ = adaptive UPR (XBP1) activation. CHO-XBP1 luciferase reporter, IRE1-XBP1 UPR activation, luminescence; percent of tunicamycin response, DMSO as zero. activation, % at 20 µM. 330,000 tested, 0.33% active;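 active = versus positive control, 20 µM dose yields 30% or more activation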;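 also: 100% = tunicamycin at 10 µg/mL and 0% = DMSO only wells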
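Material: CHO cell line with stable XBP1 luciferase reporter; buffer or medium: F12 medium containing 10% fetal bovine serum; compound: single point, 20 µM final compound, 1% DMSO; incubation: 6 h treatment, 37 °C; measured by: glow luminescence from Steady-Glo reagent; evaluation: activation, % of tunicamycin; control set: tunicamycin high, DMSO low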
CHOP UPR activ = apoptotic UPR (CHOP) activation | CHO-CHOP luciferase reporter, luminescence; percent of tunicamycin response over DMSO baseline | activation, % at 10 µM | 330,000 tested, 0.34% active | AID 449763;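 active = at 10 µM dose, activation of 40% or more, normalized to positive control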;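 also: 100% = tunicamycin at 10 µg/mL and 0% = DMSO alone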
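System: CHO CHOP reporter cells. Amount: 500 cells per well. Buffer or medium: F12 medium, 10% FBS. Compound dosing: one dose, 10 µM in 0.5% DMSO. Incubation: 6 h compound exposure at 37 °C after overnight seeding. Technique: Steady-Glo luciferase luminescence. Benchmarks: tunicamycin and DMSO controls.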
TLR9-MyD88 block = blocks human TLR9 binding to MyD88; Q9NR96+Q99836; CHO BLA complementation TLR9-MyD88, CCF4 FRET ratio; inhibition, % at 4.98 µM; 340,000 tested, 0.21% active; AID 504734;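 active = inhibition above the mean over all tested compounds plus 3 SD, cut at about 21% in these data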;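 also: 0% = DMSO only wells and 100% = clavulanate BLA inhibitor control wells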
CHOP inh = inhibitors of CHOP induction in ER stress response; CHO-K1 CHOP-promoter luciferase, tunicamycin-induced, 15-18 h; inhibition, % at 10 µM; 220,000 tested, 3.8% active;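 active = compounds that reduced the stress-induced luciferase reporter signal by more than about 70% of percent inhibition, limit read from the data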;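 also: 0% = tunicamycin plus vehicle and 100% = wells without tunicamycin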
TLR4-MyD88 conf = confirmation of human TLR4-MyD88 binding inhibitors; shares compounds with TLR4-MyD88 BLA; HeLa CL3-4 BLA complementation, CCF4 FRET ratio; inhibition, % at 8.4 µM; 350 tested, 50% active;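 active = mean inhibition across three repeat runs above about 25% carried over from the earlier screen, limit read from the data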;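 also: plate controls were DMSO only for no effect and clavulanic acid blocking BLA at full dose for full effect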
BLA inhibitor ct = counter-screen for TLR4-MyD88 inhibitors: beta-lactamase reporter inhibitors | shares compounds with TLR4-MyD88 BLA | HeLa BLA reporter, CCF4 FRET ratio | inhibition, % at 8.4 µM | 350 tested, 63% active | AID 1237;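 active = mean inhibition over three repeats above about 26% taken from the earlier screen, limit read from the data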;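 also: HeLa cells stably expressing beta-lactamase reporter as counterscreen for TLR4-MyD88 inhibitors; 0% = DMSO and 100% = clavulanic acid full inhibition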
CHOP confirm = confirmation of CHOP induction inhibitors | shares compounds with CHOP inh | 2,100 tested, 45% active | CHO-CHOP promoter luciferase reporter, tunicamycin-induced, luminescence | inhibition, % at 10 µM;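 active = mean of three repeat readings of reporter signal inhibition above a set limit, cut at about 70% in these data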;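 also: 0% = tunicamycin plus vehicle and 100% = wells lacking tunicamycin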
TLR9-MyD88 conf = TLR9-MyD88 interaction inhibition, confirmation. shares compounds with TLR9-MyD88 block. CHO TLR9/MyD88 BLA complementation, CCF4 FRET ratio. inhibition, % at 4.98 µM. 680 tested, 51% active;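 active = mean inhibition across three repeats above about 21% taken from the earlier screen, limit read from the data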;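 also: blue over green emission ratio reports constitutive TLR9 MyD88 association via BLA complementation; 0% = DMSO vehicle wells and 100% = clavulanate BLA inhibitor wells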
BLA counter-1 = non-selective beta-lactamase inhibitors in TLR9-MyD88 counter-screen; inhibition, % at 4.98 µM; AID 540251; shares compounds with TLR9-MyD88 block; 680 tested, 7% active; CHO-BLA cells, CCF4 FRET ratio, BLA reporter;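 active = mean inhibition above a 50% cutoff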;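 also: counterscreen of TLR9-MyD88 hits on CMV-driven BLA in CHO-K1 cells; 0% = DMSO alone and 100% = clavulanate blocking BLA; higher means less blue over green ratio so more BLA blockade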
TLR9 CHO cytotox = CHO cell toxicity counter-screen for TLR9-MyD88 inhibitors; shares compounds with TLR9-MyD88 block; TLR9-MyD88 CHO cells cytotoxicity, luminescence; inhibition, % at 4.98 µM; 680 tested, 39% active; AID 588336; in the data active = inhibition above about 11%
NOD2 RIPK2 conf = confirmation of human NOD2-RIPK2 interaction inhibitors; inhibition, % at 4.98 µM; AID 624370; 1,200 tested, 70% active; shares compounds with NOD2-RIPK2 inh; CHO cells, NOD2-RIPK2 BLA complementation, CCF4 FRET;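 active = mean inhibition across replicates above a set limit taken from the earlier primary screen, cut at about 21% in these data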;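 also: 0% = DMSO-only wells and the high end = clavulanate BLA-blocked wells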
BLA counter-2 = counter-screen for NOD2-RIPK2 interaction inhibitors: BLA reporter | shares compounds with NOD2-RIPK2 inh | CHO BLA reporter, CCF4 FRET ratio, counterscreen | inhibition, % at 4.98 µM | 1,200 tested, 57% active | AID 624371;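 active = mean inhibition above the low-control mean inhibition plus three low-control SD, cut at about 11% in these data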;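 also: 0% = DMSO only wells and 100% = clavulanate high control wells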
* = called active by the depositor; nt = no result shown.

SMILES | TLR4-MyD88 BLA | NOD2-RIPK2 inh | XBP1 UPR activ | CHOP UPR activ | TLR9-MyD88 block | CHOP inh | TLR4-MyD88 conf | BLA inhibitor ct | TLR9-MyD88 conf | BLA counter-1 | TLR9 CHO cytotox | NOD2 RIPK2 conf | BLA counter-2 | others
COc1ccc(N2CCN(C(=O)CCCCCn3c(=S)[nH]c4ccc(N5CCOCC5)cc4c3=O)CC2)cc1 | nt | -15 | nt | nt | -2 | nt | nt | nt | nt | nt | nt | nt | nt
COC(=O)c1cc(Nc2cc(C)c3c(O)cccc3n2)cc(C(=O)OC)c1 | nt | 4 | 17 | 7 | -11 | 60 | nt | nt | nt | nt | nt | nt | nt
CN1CCCc2cc3c(C(F)(F)F)cc(=O)oc3nc21 | 39* | 35* | 2 | 2 | 47* | 43 | 36* | 66* | 38* | 45 | 7 | 69* | 73*
Cc1ccc([C@@H]2CC(=O)[C@@H]3CN(S(=O)(=O)c4ccc(C)cc4)[C@H](c4ccccc4)C[C@@H]3N2S(=O)(=O)c2ccc(C)cc2)cc1 | nt | -12 | nt | nt | nt | nt | nt | nt | nt | nt | nt | nt | nt
CCOc1ccc(NS(=O)(=O)c2ccc(NS(C)(=O)=O)cc2)cc1 | 4 | -9 | -6 | -2 | -9 | 1 | nt | nt | nt | nt | nt | nt | nt
CS(=O)(=O)c1ccc2nc(NC(=O)c3ccc(NS(=O)(=O)c4ccc(F)c(F)c4)cc3)sc2c1 | nt | -14 | -1 | 1 | -7 | 7 | nt | nt | nt | nt | nt | nt | nt
CCN(CC)c1ccc2c(c1)oc(=O)c1c(Cl)cc(=O)oc12 | 80* | 62* | -7 | 24 | 50* | 108* | 87* | 109* | 51* | 74* | 73* | 89* | 84* | CHOP confirm=26
Cc1sc(NC(=O)c2sc3nc4c(C)cccc4cc3c2N)c(C#N)c1C | 25 | -1 | 1 | 1 | 7 | 65 | nt | nt | nt | nt | nt | nt | nt
Cc1[nH]c2ccccc2c1/C=C/C(=O)c1ccccc1 | 27* | 44* | 0 | 12 | 40* | 0 | 27* | 49* | 21 | 22 | 1 | 43* | 49*
CCOC(=O)c1c(C)oc2c1c(C=NCCO)c(O)c1ccccc12 | -7 | -4 | nt | nt | -1 | 50 | nt | nt | nt | nt | nt | nt | nt
Nc1nc2ccccc2cc1C(=O)NCCCCc1ccccc1 | nt | -7 | nt | nt | nt | nt | nt | nt | nt | nt | nt | nt | nt
C/C(=N\Nc1ccc([N+](=O)[O-])cc1)c1ccc(O)cc1 | 38* | 29* | 0 | 1 | nt | 15 | 20 | 44* | nt | nt | nt | 42* | 48*
Cc1cc(Cl)n2c(nc3cc(F)c(F)cc32)c1C#N | 75* | 63* | nt | nt | 71* | 105* | 72* | 86* | 66* | 54* | 101* | 90* | 82* | CHOP confirm=124*
COc1ccc(/C=C(/C(=O)Nc2ccccc2C(=O)N2CCCC2)c2ccccc2)cc1 | -1 | 11 | -1 | 0 | -1 | 7 | nt | nt | nt | nt | nt | nt | nt
CC(C)OC(=O)c1sc2nc(-c3ccccc3)ccc2c1N | 49* | 24* | -1 | -1 | 38* | 83* | 48* | 77* | 42* | 45 | 8 | 64* | 73*
CC(C)[C@H](NC(=O)c1ccccc1Cl)C(=O)Nc1ccc(S(=O)(=O)Nc2nccs2)cc1 | nt | 3 | -3 | 1 | 4 | nt | nt | nt | nt | nt | nt | nt | nt
O=[N+]([O-])c1ccc(N/N=C/c2c[nH]c3ccccc23)cc1 | 40* | 36* | 9 | 9 | 44* | 57 | 28* | 53* | 29* | 24 | 9 | 46* | 47*
CCCCNC(=O)COC(=O)c1c2c(nc3ccccc13)/C(=C/c1cccs1)CC2 | 56* | 52* | nt | nt | 48* | 47 | 50* | 83* | 43* | 46 | 6 | 67* | 77*
COc1cc2c3nnc(-c4ccc(F)cc4)c-3cn(Cc3ccc(C)cc3)c2cc1OC | 48* | 51* | 25 | 35 | 27* | 49 | 26* | 81* | 59* | 61* | 8 | 84* | 86*
Clc1ccc(-c2nc3cnccn3c2NC2CCCC2)cc1 | 32* | 25* | 0 | 0 | 24* | 33 | 10 | 22 | 15 | 15 | -1 | 34* | 34*
COC(=O)c1sc(N)c(C(=O)OC)c1Cn1ncc(Cl)c(Cl)c1=O | nt | 0 | -6 | 35 | -1 | nt | nt | nt | nt | nt | nt | nt | nt
CCC(=O)c1ccc(/C=C/c2nc3ccccc3n2C)o1 | 50* | 58* | -3 | 1 | 43* | -7 | 47* | 65* | 31* | 39 | 1 | 63* | 64*
COc1cc(OC)c(OC)cc1/C=C/c1cc(C(=O)O)c2ccccc2n1 | 10 | 6 | 2 | -2 | 9 | 11 | nt | nt | nt | nt | nt | nt | nt
CNC(=O)NC(=O)C(C)OC(=O)c1c2c(nc3ccccc13)/C(=C/c1cccs1)CC2 (centres undefined) | 51* | 56* | 2 | 4 | 51* | 47 | 55* | 85* | 51* | 63* | 11* | 72* | 81*
CC(=O)Nc1cccc(NC(=O)c2cc(-c3cccnc3)nc3ccc(Br)cc23)c1 | 6 | -8 | -2 | 4 | 2 | -3 | nt | nt | nt | nt | nt | nt | nt
COc1cc2c3nnc(-c4ccc(F)cc4)c-3cn(Cc3cccc(C)c3)c2cc1OC | 44* | 55* | 10 | 11 | 41* | 40 | 14 | 60* | 26* | 44 | -2 | 73* | 75*
COc1ccc(S(=O)(=O)Nc2cc3c(cc2C(C)=O)OCO3)cc1 | -1 | 0 | 0 | -1 | 0 | 2 | nt | nt | nt | nt | nt | nt | nt
COc1ccc(C(=O)c2sc3nc(-c4ccccc4)ccc3c2N)cc1 | 47* | 50* | -3 | 0 | 40* | 78* | 52* | 86* | 52* | 53* | 6 | 73* | 79*
